{"source": "ChEMBL document CHEMBL4257584", "about": "“Sterol 14α-Demethylase Structure-Based Optimization of Drug Candidates for Human Infections with the Protozoan Trypanosomatidae” (J Med Chem, 2018)", "key": {"[1]": {"test": "Half life in human liver microsomes at 1 uM preincubated for 5 mins followed by NADPH addition and measured by LC/MS/MS analysis", "assay_type": "ADME, microsome", "settings": "microsomes, 1 µM"}, "[2]": {"test": "Intrinsic clearance in human liver microsomes at 1 uM preincubated for 5 mins followed by NADPH addition and measured after 45 mins by LC/MS/MS analysis", "assay_type": "ADME, microsome", "settings": "read-out: CLH"}, "[3]": {"test": "Hepatic clearance in human liver microsomes at 1 uM preincubated for 5 mins followed by NADPH addition and measured after 45 mins by LC/MS/MS analysis", "assay_type": "ADME, microsome"}, "[4]": {"test": "Intrinsic clearance in Sprague-Dawley rat liver microsomes at 1 uM preincubated for 5 mins followed by NADPH addition and measured after 45 mins by LC/MS/MS analysis", "assay_type": "ADME, microsome", "settings": "read-out: CLH"}, "[5]": {"test": "Hepatic clearance in Sprague-Dawley rat liver microsomes at 1 uM preincubated for 5 mins followed by NADPH addition and measured after 45 mins by LC/MS/MS analysis", "assay_type": "ADME, microsome", "procedure,_shortened": "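Pooled liver microsomes at 0.5 mg/mL: human (mixed gender), male Sprague-Dawley rat, or male CD-1 mouse, with test compound at 1 μM, triplicate. In vitro t1/2 is scaled to CLint (45 mg microsomes/g liver; 45 g liver/kg scaling factor). CLhep uses well-stirred model with hepatic blood flow 21 (human), 70 (rat), 90 (mouse) mL/min/kg.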"}, "[6]": {"test": "Half life in Sprague-Dawley rat liver microsomes at 1 uM preincubated for 5 mins followed by NADPH addition and measured by LC/MS/MS analysis", "assay_type": "ADME, microsome", "settings": "microsomes, 1 µM"}, "[7]": {"test": "Intrinsic clearance in CD1 mouse liver microsomes at 1 uM preincubated for 5 mins followed by NADPH addition and measured after 45 mins by LC/MS/MS analysis", "assay_type": "ADME, microsome", "settings": "read-out: CLH"}, "[8]": {"test": "Hepatic clearance in CD1 mouse liver microsomes at 1 uM preincubated for 5 mins followed by NADPH addition and measured after 45 mins by LC/MS/MS analysis", "assay_type": "ADME, microsome"}, "[9]": {"test": "Half life in CD1 mouse liver microsomes at 1 uM preincubated for 5 mins followed by NADPH addition and measured by LC/MS/MS analysis", "assay_type": "ADME, microsome", "settings": "mouse, microsomes, 1 µM"}, "[10]": {"test": "Maximum plasma concentration in BALB/c mouse at 25 mg/kg, po via gavage by […]", "assay_type": "ADME, organism-based", "parameters": "dose 25 mg/kg, route oral", "procedure,_shortened": "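Single oral gavage dose of 25 mg/kg in BALB/c mice; blood sampled at 1, 2, 4, 6, 10, 16, 24 h. Plasma is diluted in PBS with ketoconazole internal standard, extracted with 80% acetonitrile, dried and redissolved. Analysed by reversed-phase HPLC with UV at 291/250 nm, 0.1 μM detection limit. Lifetime is time until undetectable.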"}, "[11]": {"test": "Drug uptake in BALB/c mouse heart at 25 mg/kg, po via gavage measured after 4 hrs post dose by […]", "assay_type": "ADME, organism-based", "settings": "read-out: Drug uptake", "procedure,_shortened": "(§1)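 BALB/c mice get a single oral gavage dose of 25 mg/kg; tissues are collected 4 h post-dose. About 100 mg tissue is diluted 5-fold in PBS and homogenized. Homogenate is extracted as for plasma (ketoconazole internal standard, acetonitrile extraction) and quantified by HPLC-UV at 291 nm, 0.1 μM detection limit, n=2.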"}, "[12]": {"test": "Drug uptake in BALB/c mouse lungs at 25 mg/kg, po via gavage measured after 4 hrs post dose by […]", "assay_type": "ADME, organism-based, Lung", "settings": "read-out: Drug uptake", "procedure,_shortened": "as §1"}, "[13]": {"test": "Drug uptake in BALB/c mouse spleen at 25 mg/kg, po via gavage measured after 4 hrs post dose by […]", "assay_type": "ADME, organism-based", "settings": "read-out: Drug uptake", "procedure,_shortened": "as §1"}, "[14]": {"test": "Drug uptake in BALB/c mouse blood at 25 mg/kg, po via gavage measured after 4 hrs post dose by […]", "assay_type": "ADME, organism-based", "settings": "read-out: Drug uptake", "procedure,_shortened": "as §1"}, "[15]": {"test": "Drug uptake in BALB/c mouse brain at 25 mg/kg, po via gavage measured after 4 hrs post dose by […]", "assay_type": "ADME, organism-based", "settings": "read-out: Drug uptake", "procedure,_shortened": "as §1"}, "[16]": {"test": "Drug uptake in BALB/c mouse liver at 25 mg/kg, po via gavage measured after 4 hrs post dose by […]", "assay_type": "ADME, organism-based", "settings": "read-out: Drug uptake", "procedure,_shortened": "as §1"}, "[17]": {"test": "Drug uptake in BALB/c mouse heart at 25 mg/kg, po via gavage measured after 2 hrs post dose by LC-MS analysis", "assay_type": "ADME, organism-based", "settings": "in vivo"}, "[18]": {"test": "Drug uptake in BALB/c mouse liver at 25 mg/kg, po via gavage measured after 2 hrs post dose by LC-MS analysis", "assay_type": "ADME, organism-based", "settings": "in vivo"}, "[19]": {"test": "Drug uptake in BALB/c mouse lungs at 25 mg/kg, po via gavage measured after 2 hrs post dose by LC-MS analysis", "assay_type": "ADME, organism-based, Lung", "settings": "in vivo"}, "[20]": {"test": "Drug uptake in BALB/c mouse spleen at 25 mg/kg, po via gavage measured after 2 hrs post dose by LC-MS analysis", "assay_type": "ADME, organism-based", "settings": "in vivo"}, "[21]": {"test": "Drug uptake in BALB/c mouse blood at 25 mg/kg, po via gavage measured after 2 hrs post dose by LC-MS analysis", "assay_type": "ADME, organism-based", "settings": "in vivo"}, "[22]": {"target": "Lanosterol 14-alpha-demethylase (Trypanosoma brucei brucei (strain 927/4 GUTat10.1)) (UniProt Q385E8)", "sequence (Q385E8 1-481)": "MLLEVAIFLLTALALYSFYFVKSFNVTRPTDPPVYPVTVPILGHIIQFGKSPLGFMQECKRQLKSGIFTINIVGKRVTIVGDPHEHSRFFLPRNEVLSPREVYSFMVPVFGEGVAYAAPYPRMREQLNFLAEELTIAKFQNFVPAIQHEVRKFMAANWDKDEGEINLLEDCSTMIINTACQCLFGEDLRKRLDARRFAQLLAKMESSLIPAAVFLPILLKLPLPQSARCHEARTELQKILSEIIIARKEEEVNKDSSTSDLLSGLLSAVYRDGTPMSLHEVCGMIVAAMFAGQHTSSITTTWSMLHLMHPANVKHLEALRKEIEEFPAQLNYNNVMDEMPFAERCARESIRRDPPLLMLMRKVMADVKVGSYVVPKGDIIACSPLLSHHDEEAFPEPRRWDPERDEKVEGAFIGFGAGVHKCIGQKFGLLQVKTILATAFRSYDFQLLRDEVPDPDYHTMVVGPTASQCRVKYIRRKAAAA", "test": "Inhibition of Trypanosoma brucei […] CYP51 expressed in Escherichia coli using [3-3H]-obtusifoliol as substrate after 60 mins by LC-MS analysis", "procedure,_shortened": "(§2)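 Reconstituted reaction: 1 μM purified CYP51, 2 μM T. brucei NADPH-P450 reductase, 100 μM dilauroylphosphatidylcholine, isocitrate dehydrogenase/isocitrate regeneration, 50 mM K phosphate pH 7.2, 10% glycerol. [3-3H]sterol substrate at 50 μM final (eburicol for T. cruzi; obtusifoliol for T. brucei and L. infantum) with inhibitor at 1.1 μM final. Preincubate 60 s at 37 °C, start with 100 μM NADPH, run 60 min, EtOAc extraction. Gives % inhibition of 14α-demethylation, triplicate, mean ± SD.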"}, "[23]": {"target": "Sterol 14-alpha demethylase (Trypanosoma cruzi (strain CL Brener)) (UniProt Q7Z1V1)", "sequence (Q7Z1V1 whole entry, looked up)": "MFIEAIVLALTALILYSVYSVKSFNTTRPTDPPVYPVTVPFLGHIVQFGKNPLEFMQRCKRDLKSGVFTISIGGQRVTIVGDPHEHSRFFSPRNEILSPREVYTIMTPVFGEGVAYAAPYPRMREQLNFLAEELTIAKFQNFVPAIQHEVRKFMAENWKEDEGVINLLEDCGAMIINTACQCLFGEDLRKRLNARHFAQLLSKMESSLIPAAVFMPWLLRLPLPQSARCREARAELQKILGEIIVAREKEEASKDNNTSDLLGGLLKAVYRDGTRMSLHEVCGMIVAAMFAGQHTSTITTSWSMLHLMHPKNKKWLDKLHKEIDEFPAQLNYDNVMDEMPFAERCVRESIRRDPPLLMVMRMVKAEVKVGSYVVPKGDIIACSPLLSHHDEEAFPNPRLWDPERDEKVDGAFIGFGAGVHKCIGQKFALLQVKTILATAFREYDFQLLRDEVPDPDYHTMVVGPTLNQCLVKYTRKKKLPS", "test": "Inhibition of Trypanosoma cruzi Y CYP51 expressed in Escherichia coli using [3-3H]-eburicol as substrate after 60 mins by LC-MS analysis", "procedure,_shortened": "as §2"}, "[24]": {"target": "Putative lanosterol 14-alpha-demethylase (Leishmania infantum) (UniProt A2TEF2)", "sequence (A2TEF2 1-480)": "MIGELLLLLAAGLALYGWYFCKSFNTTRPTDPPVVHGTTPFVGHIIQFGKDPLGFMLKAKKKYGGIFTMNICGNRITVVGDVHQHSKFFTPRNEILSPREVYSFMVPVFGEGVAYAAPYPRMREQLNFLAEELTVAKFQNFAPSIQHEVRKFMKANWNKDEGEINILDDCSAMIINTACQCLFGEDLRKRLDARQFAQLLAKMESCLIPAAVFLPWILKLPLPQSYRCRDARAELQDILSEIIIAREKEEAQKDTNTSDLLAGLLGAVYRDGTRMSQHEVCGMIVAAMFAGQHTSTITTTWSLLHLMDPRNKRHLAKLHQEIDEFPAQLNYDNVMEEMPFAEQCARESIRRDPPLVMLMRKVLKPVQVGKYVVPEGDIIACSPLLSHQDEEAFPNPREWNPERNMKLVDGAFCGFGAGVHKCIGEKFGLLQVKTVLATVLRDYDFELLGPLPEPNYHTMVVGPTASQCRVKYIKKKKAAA", "test": "Inhibition of Leishmania infantum CYP51 expressed in Escherichia coli using [3-3H]-obtusifoliol as substrate after 60 mins by LC-MS analysis", "procedure,_shortened": "as §2"}, "[25]": {"test": "Lipophilicity, log P of the compound", "assay_type": "physicochemical", "settings": "octanol/water"}, "[26]": {"test": "Drug uptake in BALB/c mouse intestine at 25 mg/kg, po via gavage measured after 2 hrs post dose by LC-MS analysis", "assay_type": "ADME, organism-based", "settings": "read-out: Drug uptake"}, "[27]": {"test": "Drug uptake in BALB/c mouse brain at 25 mg/kg, po via gavage measured after 4 hrs post dose by LC-MS analysis", "settings": "in vivo"}}, "note": "Calls of active or inactive are those of the source. The rule behind the calls is not given here."}
{"smiles": "CS(=O)(=O)c1ccc(-c2ccc([C@H](Cn3ccnc3)NC(=O)c3ccc(-c4nnc(-c5ccccc5)o4)cc3)c(Cl)c2)cc1", "values": [{"measurement": "t1/2", "setting": "[1]", "value": 108, "unit": "min"}, {"measurement": "CLint scaled at 1 µM", "setting": "[2]", "value": 11.6, "unit": "mL/min/kg"}, {"measurement": "CLhep predicted at 1 µM", "setting": "[3]", "value": 7.46, "unit": "mL/min/kg"}, {"measurement": "CLint scaled at 1 µM", "setting": "[4]", "value": 58.1, "unit": "mL/min/kg"}, {"measurement": "CLhep predicted at 1 µM", "setting": "[5]", "value": 31.7, "unit": "mL/min/kg"}, {"measurement": "t1/2", "setting": "[6]", "value": 48, "unit": "min"}, {"measurement": "CLint scaled at 1 µM", "setting": "[7]", "value": 127, "unit": "mL/min/kg"}, {"measurement": "CLhep predicted at 1 µM", "setting": "[8]", "value": 52.6, "unit": "mL/min/kg"}, {"measurement": "t1/2", "setting": "[9]", "value": 43, "unit": "min"}, {"measurement": "Cmax", "setting": "[10]", "value": "< 100", "unit": "nM"}, {"measurement": "concentration at 4 h", "setting": "[11]", "value": "< 100", "unit": "nM"}, {"measurement": "concentration at 4 h", "setting": "[12]", "value": "< 100", "unit": "nM"}, {"measurement": "concentration at 4 h", "setting": "[13]", "value": "< 100", "unit": "nM"}, {"measurement": "concentration at 4 h", "setting": "[14]", "value": "< 100", "unit": "nM"}, {"measurement": "concentration at 4 h", "setting": "[15]", "value": "< 100", "unit": "nM"}, {"measurement": "concentration at 4 h", "setting": "[16]", "value": "< 100", "unit": "nM"}, {"measurement": "Drug uptake", "setting": "[17]", "value": "Not Active"}, {"measurement": "Drug uptake", "setting": "[18]", "value": "Not Active"}, {"measurement": "Drug uptake", "setting": "[19]", "value": "Not Active"}, {"measurement": "Drug uptake", "setting": "[20]", "value": "Not Active"}, {"measurement": "Drug uptake", "setting": "[21]", "value": "Not Active"}, {"measurement": "inhibition", "setting": "[22]", "value": "inactive"}, {"measurement": "inhibition", "setting": "[23]", "value": "inactive"}, {"measurement": "inhibition", "setting": "[24]", "value": "inactive"}, {"measurement": "logP", "setting": "[25]", "value": 4.39}, {"measurement": "concentration at 2 h", "setting": "[26]", "value": 130000, "unit": "nM"}, {"measurement": "Drug uptake", "setting": "[27]", "value": "Not Active"}]}
